# Scp1 inh: Scp-1 (human) phosphatase inhibition. Q9GZU7. Recombinant Scp1, phosphopeptide, malachite green phosphate absorbance. inhibition, % at 20 µM. 340,000 compounds, 0.88% hits. AID 493091;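 active = inhibition above about 50% at 20 µM, limit read from the data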;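 also: plate controls were DMSO wells with enzyme for no effect and wells lacking enzyme for full effect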
#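 Incubation: 45 min enzyme reaction at room temperature / System: truncated SCP-1 phosphatase (76-261aa) / Reagent: Phospho 17-mer peptide substrate / Buffer or medium: Acidic Tris acetate buffer with magnesium and detergent / Signal: absorbance at 630 nm / Doses: one concentration, 20 µM, with 1.0% DMSO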
# STEP block: inhibitors of human striatal-enriched phosphatase STEP. recombinant STEP, OMFP fluorogenic substrate, fluorescence. inhibition, % at 20 µM. 360,000 compounds, 0.25% hits. AID 588621;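 active = inhibition at 20 µM, scaled per plate between control wells, above about 37%, limit read from the data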;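 also: 0% = DMSO with enzyme and substrate and 100% = substrate only without enzyme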
# Target sequence (P54829 whole entry, looked up): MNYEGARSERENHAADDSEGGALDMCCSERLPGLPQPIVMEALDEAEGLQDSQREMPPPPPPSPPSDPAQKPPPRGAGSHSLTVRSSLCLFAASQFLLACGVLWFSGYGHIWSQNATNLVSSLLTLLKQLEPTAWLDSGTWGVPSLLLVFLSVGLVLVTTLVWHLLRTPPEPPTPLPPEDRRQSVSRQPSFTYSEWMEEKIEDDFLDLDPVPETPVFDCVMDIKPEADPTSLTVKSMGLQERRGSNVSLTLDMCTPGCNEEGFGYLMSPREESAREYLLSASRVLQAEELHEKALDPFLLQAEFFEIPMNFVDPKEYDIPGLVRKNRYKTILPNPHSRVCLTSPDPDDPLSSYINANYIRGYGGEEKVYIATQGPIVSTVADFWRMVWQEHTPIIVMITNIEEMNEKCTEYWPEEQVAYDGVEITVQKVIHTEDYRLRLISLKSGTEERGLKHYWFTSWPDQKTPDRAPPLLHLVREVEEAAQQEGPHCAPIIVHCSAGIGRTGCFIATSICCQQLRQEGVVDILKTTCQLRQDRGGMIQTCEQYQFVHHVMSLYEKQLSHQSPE
#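 Material: STEP (striatal-enriched tyrosine phosphatase) enzyme, cell-free | Medium: 50 mM Bis-Tris pH 6.0 with 2.5 mM DTT and 0.005% Tween 20 | Read-out: Percent inhibition scaled to no-enzyme and uninhibited-enzyme controls, plate-pattern corrected | Signal: Fluorescence read at 480 nm ex / 540 nm em | Times: 20 min reaction, room temperature, in the dark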
# SUMO1 PPI mod: SUMO1-SIM interaction modulation; 360,000 compounds, 0.33% hits; inhibition, % at 20 µM; SUMO1 binding to a labelled peptide, TR-FRET, 1 h; in the data active = inhibition above about 37%
# Target sequence (P63165 whole entry, looked up): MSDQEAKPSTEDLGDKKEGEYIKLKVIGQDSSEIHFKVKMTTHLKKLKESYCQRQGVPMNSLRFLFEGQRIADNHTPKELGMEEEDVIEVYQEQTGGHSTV
# DNMT1 inh: inhibitors of human DNMT1. P26358. DNMT1 molecular beacon, Hinp1I cleavage, fluorescence. inhibition (reported as % activation of signal), % at 10 µM. 360,000 compounds, 0.83% hits. AID 588458; in the data active = inhibition above about 50%
# LMPTP block: LMPTP (human) inhibition | inhibition, % at 20 µM | recombinant LMPTP-A, OMFP fluorogenic substrate, fluorescence intensity | AID 651560 | P24666 | 360,000 compounds, 0.22% hits;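 active = compounds that cut the enzyme signal by at least half of the control window in the single-dose screen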;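 also: plate controls were DMSO wells with enzyme plus substrate for no effect and substrate without enzyme for full effect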
#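 test system = LMPTP-A | amount = 0.625 nM LMPTP-A final | reagent = fluorogenic phosphatase substrate OMFP at 400 µM final | incubation = 50 min at room temperature | benchmarks = no-enzyme low control, uninhibited high control | medium = Bis-Tris pH 6.0, DTT, detergent | signal = fluorescence intensity of OMFP turnover product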
# Beacon interf DR: shows spectral interference in the DNMT1 beacon assay; shares compounds with DNMT1 inh; molecular beacon fluorescence, spectral interference counter-screen; IC50, µM; 200 tested, under 10 active; call rule not given here
# DNMT1 confirm: DNMT1 inhibition confirmation, single concentration; shares compounds with DNMT1 inh; DNMT1 molecular beacon HinP1I cleavage, fluorescence; inhibition, % at 10 µM; 2,300 compounds, 8% hits; AID 602385;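 active = average inhibition of at least 30% in the single-concentration confirmation test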
# DNMT1 interf: counter-screen for DNMT1 inhibitors: spectral interference; shares compounds with DNMT1 inh; DNMT1 molecular beacon spectral interference counterscreen, fluorescence 485/520; activation (fluorescence interference), % at 10 µM; 2,300 compounds, 1% hits; AID 602387;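 active = activation of at least 30% at 10 µM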;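 also: DNMT1 catalytic domain with a HinP1I cleavage step and a FAM/dabcyl DNA beacon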
# Active calls of the source: *; nt = no result shown; + = active, no number. Hits are enriched below; roughly 1.7% of the tested compounds scored in any of these assays.
SMILES,Scp1 inh,STEP block,SUMO1 PPI mod,DNMT1 inh,LMPTP block,DNMT1 confirm,DNMT1 interf,others
CCCC(C(=O)NC1CCCC1)N(Cc1ccccc1Cl)C(=O)c1snc(C(N)=O)c1N (stereo unspecified),-7,2,-6,34,2,nt,nt,
CCCCN1C=C(C(=O)OC)C(c2ccccc2C(F)(F)F)C(C(=O)OC)=C1,-8,0,7,2,0,nt,nt,
Cc1nc(C)c(C(=O)Nc2ncc([N+](=O)[O-])s2)o1,12,0,-7,69*,3,8,-2,
CCOc1ccccc1N1Cc2cc(C)c(C)cc2C1,-4,0,-1,54*,3,0,1,
COCCn1cnnc1SCC(=O)Nc1sc2c(c1C#N)CCC2,20,-1,4,17,2,nt,nt,
c1coc(-c2ccc3nncn3c2)c1,nt,28,87*,102*,5,76*,1,Beacon interf DR=>99
CCOC(=O)N1CCC(NS(=O)(=O)c2ccc3c(c2)oc(=O)n3C)CC1,-3,-1,0,53*,0,3,4,
Cc1ccc(-n2c(=O)c3c(c4cc(C)ccc4n3C)n(CC(=O)NCC3CCCO3)c2=O)cc1 (stereo unspecified),nt,1,-16,0,-2,nt,nt,
C/C(=N\NC(=O)c1ccc(F)cc1)c1ccc(NC(=O)Cc2ccccc2)cc1,-2,0,0,2,0,nt,nt,
CC(C)(C)OC(=O)NCCCCCNC(=O)c1[nH]cnc1C(=O)NC1CCN(C(=O)OC(C)(C)C)CC1,0,-1,-3,76*,3,8,7,
Cc1ccc(-c2csc3ncn(CC(=O)O)c(=O)c23)cc1C,-11,0,9,1,1,nt,nt,
Cc1ccc(NC(=O)CSc2nnc(-c3ccco3)c(-c3ccco3)n2)cc1,57*,6,19,92*,8,7,7,
COc1cc(NC(=O)C2(C)CCN2C(=O)C(C)C)cc(OC)c1OC (stereo unspecified),nt,-2,-2,2,0,nt,nt,
CCOc1cc(/C=C2/C(=N)N3N=C(C)SC3=NC2=O)ccc1OS(=O)(=O)c1ccc(C)cc1,-9,-1,19,75*,1,9,1,
OCCC1CN(CCCc2ccccc2)CCN1Cc1ccc(F)cc1 (stereo unspecified),-7,2,-1,-3,-1,nt,nt,
CNC(=O)CSc1nnc(SCCC(=O)O)s1,-1,-1,5,73*,0,0,1,
O=c1c2ccccc2nc2n1C(CBr)CN2 (stereo unspecified),-1,-2,-5,-3,0,nt,nt,
CCOc1ccc(Br)cc1/C=N/O,-2,4,-5,3,0,nt,nt,
Oc1c(CN2CCOCC2)cc(CN2CCOCC2)cc1CN1CCOCC1,-8,1,4,87*,-2,1,4,
COc1ccc(S(=O)(=O)NCc2ccc3c(c2)cc(C)n3C)cc1,-7,2,-20,59*,36,0,15,
CC(=O)NC(=S)Nc1ccc(NC(=S)NC(=O)/C=C/c2ccco2)cc1,-7,8,-2,8,11,nt,nt,
CCOC(=O)c1cc(-c2ccc([N+](=O)[O-])cc2)nc2c1c(=O)[nH]c(=O)n2Cc1ccccc1,-5,8,19,86*,1,3,1,
O=[N+]([O-])c1cc(C(F)(F)F)cc([N+](=O)[O-])c1NCCN1CCNCC1,-14,1,-43,0,-3,nt,nt,
CCOC(=O)c1[nH]c2c(c1C)C(=O)CC(c1ccco1)C2 (stereo unspecified),64*,0,13,51*,37,7,6,
COc1ccc(Br)cc1/C=N/n1nnnc1N,-7,1,-22,53*,-1,0,20,
SMILES,Scp1 inh,STEP block,SUMO1 PPI mod,DNMT1 inh,LMPTP block,DNMT1 confirm,DNMT1 interf,others
CCC(CC)CN1CCN=C1N(C)C,-6,6,3,3,0,nt,nt,
COC(=O)c1cc(NC(=O)Cn2c(=O)oc3ccccc32)cc(C(=O)OC)c1,-10,0,7,-1,-2,nt,nt,
O=C1CN(C(=O)NCC(=O)N[C@H](C(=O)O)c2ccccc2)c2ccccc2N1,3,-1,4,3,-2,nt,nt,
c1ccc2c(-c3cc(C4CCNCC4)[nH]n3)cccc2c1,-4,0,-8,-6,0,nt,nt,
O=C(O)C1C=CCC(C(=O)O)C1 (stereo unspecified),nt,-2,-2,98*,0,3,5,
O=C(NCc1cc(C(F)(F)F)ccc1Cl)c1cccc2c1C(=O)c1ccc(N3CCOCC3)cc1S2(=O)=O,-6,-3,14,62*,-2,8,2,
Cc1ccc(-c2nnc(Nc3cccc(O)c3)c3ccccc23)cc1S(=O)(=O)NCCO,-2,-1,-5,90*,1,7,4,
Cc1ccc(/C=N/NC(=O)c2cc3c(ccc4ccccc43)o2)cc1[N+](=O)[O-],-7,-1,-8,80*,0,-1,-7,
Cc1cc(=O)oc2cc(NC(=O)c3cccc(Br)c3)ccc12,49,26,-5,51*,27,2,0,
Cc1ccc(Nc2nc(C)cc(C)n2)c(Br)c1,-5,2,2,-1,1,nt,nt,
Cc1c(C(=O)NCc2ccc(F)cc2)sc(=O)n1Cc1ccccc1,nt,2,2,2,0,nt,nt,
Cc1cc(S(=O)(=O)N2CCCCC2CCNC(=O)C(=O)NCC2CCCO2)ccc1F (stereo unspecified),-6,-1,-2,0,0,nt,nt,
N#Cc1ccccc1OCC(=O)Nc1cc(S(=O)(=O)N2CCCCC2)ccc1N1CCOCC1,-10,1,-4,-8,1,nt,nt,
O=C(CCN1C(=O)/C(=C/c2ccccc2)SC1=S)NC1CCS(=O)(=O)C1 (stereo unspecified),-9,6,-38,2,-1,nt,nt,
CC1CCN(C(=O)CSc2nc3c(c(=O)n2C)SC(C)C3)CC1 (stereo unspecified),-5,1,1,67*,-1,7,9,
COc1cc(C2(c3ccc(O)c(OC)c3)C(=O)Nc3c(C)cc(Br)cc32)ccc1O,0,-6,6,-11,0,nt,nt,

# High-throughput results deposited in PubChem by Sanford-Burnham Center for Chemical Genomics.
